Drawing on ChEMBL document CHEMBL1132583, “Design and synthesis of novel amphiphilic dendritic galactosides for selective targeting of liposomes to the hepatic asialoglycoprotein receptor” (J Med Chem, 1999), this text covers Recovery and Uptake for 3 compounds.

Common to all, as to type: functional, organism-based
Details in all cases: Microsome

For assay [1], the species on record is Mus musculus. Nature of the assay: The percent recovery of the addedglycolipid (100 ug) with the liposomes in Mice at 5% w/w of the compound. A digest of the protocol:
(§1)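 Glycolipid (0–50 μg; 5, 10 or 50% w/w) incubated with sonicated [3H]cholesteryl oleate-labeled egg PC liposomes (100 μg phospholipid) for 30 min at 37 °C. Incorporated and free glycolipid separated by FPLC on Superose-6 or Sephacryl S-1000, PBS pH 7.4 eluent, 50 μL/min. Galactose content of fractions measured by galactose oxidase assay. Recovery is given as percent of added glycolipid eluting with liposomes. Mean ± variation, n = 2.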

The species entered for assay [2] is Mus musculus. Put plainly: The percent recovery of the addedglycolipid (100 ug) with the liposomes in Mice at 10% w/w (n = 2). In short, it runs like this: as §1
Assay [3] is filed under the species Mus musculus. Nature of the assay: The percent recovery of the addedglycolipid (100 ug) with the liposomes in Mice at 5% w/w (n = 2). In short, it runs like this: as §1
The species entered for assay [4] is Mus musculus. Put plainly: The percent recovery of the addedglycolipid (100 ug) with the liposomes in Mice at 50% w/w (n = 2). In short, it runs like this:
as §1

The test system of assay [5] is Mus musculus. Put plainly: Uptake by the liver liposomes upon intravenous injection in Mice at 50% w/w (n = 2). A digest of the protocol:
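Optional asialofetuin preinjection (50 mg/kg) given 1 min before. Liver lobules and blood sampled over time. At 30 min, liver 3H is expressed as % injected dose, corrected for serum radioactivity. Mean ± variation of two experiments.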

In turn, `CCCCCCCC/C=C\CCCCCCCC(=O)O[C@H]1CC[C@@]2(C)C(=CC[C@H]3[C@@H]4CC[C@H](C(C)CCC(=O)NCCCC(=O)NCC(=O)NC(COCCC(=O)NCCCNC(=O)CCCCO[C@@H]5O[C@H](CO)[C@H](O)[C@@H](O)[C@H]5O)(COCCC(=O)NCCCNC(=O)CCCCO[C@@H]5O[C@H](CO)[C@H](O)[C@@H](O)[C@H]5O)COCCC(=O)NCCCNC(=O)CCCCO[C@@H]5O[C@H](CO)[C@H](O)[C@@H](O)[C@H]5O)[C@@]4(C)CC[C@@H]32)C1` (stereo partly specified) gave a Recovery in the assay filed under Mus musculus [1] of 100%.

For `CCCCCCCC/C=C\CCCCCCCC(=O)O[C@H]1CC[C@@]2(C)C(CC[C@H]3[C@@H]4CC[C@H](C(C)CCC(=O)NCCCC(=O)NCC(=O)NC(COCCC(=O)NCCCNC(=O)CCCCO[C@@H]5O[C@H](CO)[C@H](O)[C@@H](O)[C@H]5O)(COCCC(=O)NCCCNC(=O)CCCCO[C@@H]5O[C@H](CO)[C@H](O)[C@@H](O)[C@H]5O)COCCC(=O)NCCCNC(=O)CCCCO[C@@H]5O[C@H](CO)[C@H](O)[C@@H](O)[C@H]5O)[C@@]4(C)CC[C@@H]32)C1` (stereo partly specified), the Recovery in the assay filed under Mus musculus [2] was determined as 96.5%; in the assay listed under Mus musculus [3], 100%; in the assay listed under Mus musculus [4], 59.4%. In addition, the Uptake in the assay with Mus musculus [5] came to 83.5%.

For the compound `CCCCCCCC/C=C\CCCCCCCC(=O)O[C@H]1CC[C@@]2(C)C(=CC[C@H]3[C@@H]4CC[C@H](C(C)C(=O)NCCCC(=O)NCC(=O)NC(COCCC(=O)NCCCNC(=O)CCCCO[C@@H]5O[C@H](CO)[C@H](O)[C@@H](O)[C@H]5O)(COCCC(=O)NCCCNC(=O)CCCCO[C@@H]5O[C@H](CO)[C@H](O)[C@@H](O)[C@H]5O)COCCC(=O)NCCCNC(=O)CCCCO[C@@H]5O[C@H](CO)[C@H](O)[C@@H](O)[C@H]5O)[C@@]4(C)CC[C@@H]32)C1` (stereo partly specified), the Recovery in the assay listed under Mus musculus [1] is 100%.
